Experimental data published in ChEMBL document CHEMBL3526053, “Species-dependent uptake of glycylsarcosine but not oseltamivir in Pichia pastoris expressing the rat, mouse, and human intestinal peptide transporter PEPT1” (Drug Metab Dispos, 2012).

Assays:
Type in all cases: ADME
[1] = molecular target: T1, Solute carrier family 15 member 1 (Mus musculus, UniProt Q9JIP7); assay: Drug uptake in Pichia pastoris GS115 expressing mouse recombinant PEPT1 at 5 uM after 30s by dual-channel liquid scintillation counting analysis in presence of cephradine relative to control; conditions: 0.5 min
T1 sequence (Q9JIP7 whole entry): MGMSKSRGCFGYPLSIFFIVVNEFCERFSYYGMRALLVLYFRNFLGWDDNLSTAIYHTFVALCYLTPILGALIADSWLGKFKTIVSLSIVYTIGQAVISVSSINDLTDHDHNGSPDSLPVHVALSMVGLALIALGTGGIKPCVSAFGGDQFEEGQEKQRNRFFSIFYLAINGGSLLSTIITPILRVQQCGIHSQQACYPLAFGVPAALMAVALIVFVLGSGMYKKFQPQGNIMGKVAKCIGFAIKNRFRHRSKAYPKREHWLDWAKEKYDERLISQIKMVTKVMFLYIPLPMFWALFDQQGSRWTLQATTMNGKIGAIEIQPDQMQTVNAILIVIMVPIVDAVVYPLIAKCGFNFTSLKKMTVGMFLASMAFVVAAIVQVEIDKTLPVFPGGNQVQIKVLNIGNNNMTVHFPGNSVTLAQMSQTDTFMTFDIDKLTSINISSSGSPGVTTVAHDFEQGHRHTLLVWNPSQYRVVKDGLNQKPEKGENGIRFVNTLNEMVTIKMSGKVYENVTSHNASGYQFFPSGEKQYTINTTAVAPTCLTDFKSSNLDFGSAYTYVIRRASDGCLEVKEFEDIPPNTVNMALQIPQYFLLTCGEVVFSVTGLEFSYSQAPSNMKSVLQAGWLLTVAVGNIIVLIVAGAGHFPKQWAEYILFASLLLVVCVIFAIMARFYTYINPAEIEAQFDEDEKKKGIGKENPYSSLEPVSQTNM
In short: (§1)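 [3H]GlySar 5.0 µM final, 30-s uptake at 24°C in 100 mM potassium phosphate pH 6.5, with or without a potential inhibitor at 10 mM. Cells are methanol-induced transformants. Values are vector-subtracted and expressed as percent of buffer control. Mean ± SE (n=3). ANOVA with Dunnett's test.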

[2] = molecular target: T1, Solute carrier family 15 member 1; assay: Drug uptake in Pichia pastoris GS115 expressing mouse recombinant PEPT1 at 5 uM after 30s by dual-channel liquid scintillation counting analysis in presence of cephalothin relative to control; conditions: 0.5 min; in short: as §1
[3] = molecular target: T2, Solute carrier family 15 member 1 (Rattus norvegicus, UniProt P51574); assay: Drug uptake in Pichia pastoris GS115 expressing rat recombinant PEPT1 at 5 uM after 30s by dual-channel liquid scintillation counting analysis in presence of cephradine relative to control; conditions: 0.5 min
T2 sequence (P51574 whole entry): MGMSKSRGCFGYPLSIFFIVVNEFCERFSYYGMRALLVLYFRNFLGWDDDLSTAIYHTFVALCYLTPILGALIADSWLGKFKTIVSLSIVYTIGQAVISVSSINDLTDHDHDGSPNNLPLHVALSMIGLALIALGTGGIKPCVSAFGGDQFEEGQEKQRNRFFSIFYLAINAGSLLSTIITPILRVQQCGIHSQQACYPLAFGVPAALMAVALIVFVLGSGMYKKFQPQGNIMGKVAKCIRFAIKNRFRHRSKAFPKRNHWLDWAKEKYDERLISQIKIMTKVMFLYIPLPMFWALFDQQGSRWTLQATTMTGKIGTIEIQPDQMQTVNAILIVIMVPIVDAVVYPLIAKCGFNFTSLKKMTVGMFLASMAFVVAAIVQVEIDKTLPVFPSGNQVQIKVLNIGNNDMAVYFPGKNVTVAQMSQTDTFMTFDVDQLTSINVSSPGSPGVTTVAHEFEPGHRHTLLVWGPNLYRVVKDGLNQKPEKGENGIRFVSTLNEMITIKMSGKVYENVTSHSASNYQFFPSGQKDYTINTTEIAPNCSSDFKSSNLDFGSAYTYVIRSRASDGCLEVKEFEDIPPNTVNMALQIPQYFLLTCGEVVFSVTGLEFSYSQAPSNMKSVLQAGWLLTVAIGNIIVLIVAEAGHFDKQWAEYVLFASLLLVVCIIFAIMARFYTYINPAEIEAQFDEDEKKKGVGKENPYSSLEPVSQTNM
In short: (§2)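 Rat PEPT1 (pPIC3.5K-rPept1) in GS115 His+Mut+ transformant, methanol-induced 20-24 hr in BMMY at 30°C, washed into 100 mM potassium phosphate pH 6.5. [3H]GlySar final 5.0 µM with inhibitor at 10 mM, 30 sec at 24°C. Counts taken by liquid scintillation after 24 hr standing. Values are vector-subtracted and given as % of buffer control. Mean ± SE, n=3.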

[4] = molecular target: T3, Solute carrier family 15 member 1 (Homo sapiens, UniProt P46059); assay: Drug uptake in Pichia pastoris GS115 expressing human recombinant PEPT1 at 5 uM after 30s by dual-channel liquid scintillation counting analysis in presence of acyclovir relative to control; conditions: 0.5 min; in short: as §1
T3 sequence (P46059 whole entry): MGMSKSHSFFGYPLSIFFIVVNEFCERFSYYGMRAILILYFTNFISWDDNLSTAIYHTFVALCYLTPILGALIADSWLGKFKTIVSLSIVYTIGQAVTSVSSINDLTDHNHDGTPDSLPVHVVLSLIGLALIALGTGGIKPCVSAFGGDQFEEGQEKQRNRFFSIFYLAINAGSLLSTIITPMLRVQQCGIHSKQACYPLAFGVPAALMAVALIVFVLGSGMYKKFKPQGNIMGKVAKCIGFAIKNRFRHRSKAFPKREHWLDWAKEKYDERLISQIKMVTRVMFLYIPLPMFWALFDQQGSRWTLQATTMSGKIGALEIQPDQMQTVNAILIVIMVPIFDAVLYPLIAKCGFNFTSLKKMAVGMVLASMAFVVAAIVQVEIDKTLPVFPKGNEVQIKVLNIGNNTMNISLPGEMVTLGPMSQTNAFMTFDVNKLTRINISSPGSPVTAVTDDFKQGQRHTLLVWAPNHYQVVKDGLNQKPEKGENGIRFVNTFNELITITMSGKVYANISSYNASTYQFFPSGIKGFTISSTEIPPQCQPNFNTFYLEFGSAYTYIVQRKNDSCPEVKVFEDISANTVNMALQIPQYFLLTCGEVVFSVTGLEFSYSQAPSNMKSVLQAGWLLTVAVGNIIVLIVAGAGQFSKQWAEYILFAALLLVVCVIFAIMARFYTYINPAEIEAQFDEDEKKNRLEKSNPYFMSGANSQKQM

[5] = molecular target: T3, Solute carrier family 15 member 1; assay: Drug uptake in Pichia pastoris GS115 expressing human recombinant PEPT1 at 5 uM after 30s by dual-channel liquid scintillation counting analysis in presence of cephapirin relative to control; conditions: 0.5 min; in short: as §1
[6] = molecular target: T2, Solute carrier family 15 member 1; assay: Drug uptake in Pichia pastoris GS115 expressing rat recombinant PEPT1 at 5 uM after 30s by dual-channel liquid scintillation counting analysis in presence of cephalothin relative to control; conditions: 0.5 min; in short: as §2
[7] = molecular target: T2, Solute carrier family 15 member 1; assay: Drug uptake in Pichia pastoris GS115 expressing rat recombinant PEPT1 at 5 uM after 30s by dual-channel liquid scintillation counting analysis in presence of SITS relative to control; conditions: in vivo, 0.5 min; in short: as §1

- Drug uptake [1]: 9.8%
- Drug uptake [2]: 85%
- Drug uptake [3]: 23.4%
- Drug uptake [4]: 114%
- Drug uptake [5]: 100%
- Drug uptake [6]: 119%
- Drug uptake [7]: 107%
Structure (SMILES): [3H]C(C(=O)O)N(C)C(=O)CN (configuration not stated)
